In brackets after ≈: the same amount, converted by molar mass.
How the values were obtained:
Staphylococcus aureus [1] = experiment: Antibacterial activity against multidrug-resistant Staphylococcus aureus N315 cultured in MHB medium assessed as reduction in bacterial growth incubated for 24 hrs by microdilution susceptibility test; format: functional; conditions: N315, 24 h
Procedure, shortened: (§1)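 Broth microdilution per CLSI M07-A9 (modified). Working solutions made from concentrated DMSO stocks kept at r.t., diluted in double-distilled water, final DMSO <1%. Inoculum 1–1.2 x 10⁶ cells/mL in Mueller-Hinton broth, mixed 1:1 with compound. 37 °C, 24 h, four parallels. Read as OD₆₀₀. Where precipitation left residual OD, the point of major OD decrease was taken as the inhibitory concentration.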

Staphylococcus aureus [2] = experiment: Antibacterial activity against Staphylococcus aureus ATCC 9144 cultured in MHB medium assessed as no bacterial growth incubated at 37 degC for 24 hrs by microdilution susceptibility test; format: functional; conditions: ATCC 9144, 24 h
Procedure, shortened: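 Broth microdilution per CLSI M07-A9 with modifications. Inoculum about 2.5–3 x 10⁴ cells/mL in Mueller-Hinton broth, mixed 1:1 with test derivative. DMSO stocks diluted in double-distilled water, final DMSO <1%. Incubation 24 h at 37 °C (20 °C for C. glutamicum). Growth and sterility controls included; oxytetracycline reference.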

HepG2 = experiment: Cytotoxicity against human HepG2 cells assessed as reduction in cell viability incubated for 4 hrs by CellTiter 96 Aqueous One Solution Reagent based assay; conditions: HepG2, 4 h
Procedure, shortened: (§2)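 HepG2 and MRC-5 cells seeded at 35 000 and 15 000 cells/well respectively, then held overnight at 37 °C, 5% CO₂. Compounds in serum-free MEM Earle's applied for 4 h. MTS reagent (CellTiter 96 AQueous One) added for a further 1 h, absorbance read at 485 nm. Survival expressed relative to medium (negative) and Triton X-100 (positive) controls.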

Escherichia coli [3] = experiment: Antibacterial activity against multidrug-resistant Escherichia coli 50857972 producing imipenem-type carbapenemase-26 cultured in MHB medium assessed as reduction in bacterial growth incubated for 24 hrs by microdilution susceptibility test; format: functional; conditions: Escherichia coli, 50857972, 24 h; procedure, shortened: as §1
Klebsiella pneumoniae [4] = experiment: Antibacterial activity against multidrug-resistant Klebsiella pneumoniae K47-25 producing carbapenemase-2 cultured in MHB medium assessed as reduction in bacterial growth incubated for 24 hrs by microdilution susceptibility test; format: functional; conditions: K47-25, 24 h; procedure, shortened: as §1
Staphylococcus aureus [5] = experiment: Antibacterial activity against multidrug-resistant Staphylococcus aureus WIS cultured in MHB medium assessed as reduction in bacterial growth incubated for 24 hrs by microdilution susceptibility test; format: functional; procedure, shortened: as §1
Acinetobacter baumannii [6] = experiment: Antibacterial activity against multidrug-resistant Acinetobacter baumannii K47-42 producing oxcillinase-23 cultured in MHB medium assessed as reduction in bacterial growth incubated for 24 hrs by microdilution susceptibility test; format: functional; conditions: K47-42, 24 h; procedure, shortened: as §1
Klebsiella pneumoniae [7] = experiment: Antibacterial activity against multidrug-resistant Klebsiella pneumoniae 50667959 producing Verona integron encoded metallo beta-lactamse-1 cultured in MHB medium assessed as reduction in bacterial growth incubated for 24 hrs by microdilution susceptibility test; format: functional; conditions: Klebsiella pneumoniae, 50667959, 24 h; procedure, shortened: as §1
MRC5 = experiment: Cytotoxicity against human MRC5 cells assessed as reduction in cell viability incubated for 4 hrs by CellTiter 96 Aqueous One Solution Reagent based assay; conditions: MRC5, 4 h; procedure, shortened: as §2
Pseudomonas aeruginosa = experiment: Antibacterial activity against multidrug-resistant Pseudomonas aeruginosa 50692520 producing Verona integron encoded metallo beta-lactamse cultured in MHB medium assessed as reduction in bacterial growth incubated for 24 hrs by microdilution susceptibility test; format: functional; conditions: Pseudomonas aeruginosa, 50692520, 24 h; procedure, shortened: as §1
Klebsiella pneumoniae [8] = experiment: Antibacterial activity against multidrug-resistant Klebsiella pneumoniae 50531633 producing New Delhi metallo-beta-lactamase-1 and oxcillinase-181 cultured in MHB medium assessed as reduction in bacterial growth incubated for 24 hrs by microdilution susceptibility test; format: functional; conditions: Klebsiella pneumoniae, 50531633, 24 h; procedure, shortened: as §1
Klebsiella pneumoniae [9] = experiment: Antibacterial activity against multidrug-resistant Klebsiella pneumoniae K66-45 producing New Delhi metallo-beta-lactamase-1 cultured in MHB medium assessed as reduction in bacterial growth incubated for 24 hrs by microdilution susceptibility test; format: functional; conditions: K66-45, 24 h; procedure, shortened: as §1
Staphylococcus aureus [10] = experiment: Antibacterial activity against multidrug-resistant Staphylococcus aureus 85/2082 cultured in MHB medium assessed as reduction in bacterial growth incubated for 24 hrs by microdilution susceptibility test; format: functional; conditions: 85/2082, 24 h; procedure, shortened: as §1
Acinetobacter baumannii [11] = experiment: Antibacterial activity against multidrug-resistant Acinetobacter baumannii K44-35 producing oxcillinase-23 cultured in MHB medium assessed as reduction in bacterial growth incubated for 24 hrs by microdilution susceptibility test; format: functional; conditions: K44-35, 24 h; procedure, shortened: as §1
Escherichia coli [12] = experiment: Antibacterial activity against multidrug-resistant Escherichia coli 50676002 producing New Delhi metallo-beta-lactamase-1 cultured in MHB medium assessed as reduction in bacterial growth incubated for 24 hrs by microdilution susceptibility test; format: functional; conditions: Escherichia coli, 50676002, 24 h; procedure, shortened: as §1
[13] = Aqueous solubility of the compound in DMSO; format: physicochemical

Compound | MIC (Staphylococcus aureus [1]) | MIC (Staphylococcus aureus [2]) | EC50 (HepG2) | MIC (Escherichia coli [3]) | MIC (Klebsiella pneumoniae [4]) | MIC (Staphylococcus aureus [5]) | MIC (Acinetobacter baumannii [6]) | MIC (Klebsiella pneumoniae [7]) | EC50 (MRC5) | MIC (Pseudomonas aeruginosa) | MIC (Klebsiella pneumoniae [8]) | MIC (Klebsiella pneumoniae [9]) | MIC (Staphylococcus aureus [10]) | MIC (Acinetobacter baumannii [11]) | MIC (Escherichia coli [12]) | solubility [13]
NCCNCC(CN)(Cc1ccccc1Br)Cc1ccccc1Br | 8 mg/L (≈ 17.6 µM) | 16 mg/L (≈ 35.1 µM) | 18 mg/L (≈ 39.5 µM) | 16 mg/L (≈ 35.1 µM) | 16 mg/L (≈ 35.1 µM) | 8 mg/L (≈ 17.6 µM) | 16 mg/L (≈ 35.1 µM) | 16 mg/L (≈ 35.1 µM) | 8 mg/L (≈ 17.6 µM) | 16 mg/L (≈ 35.1 µM) | 16 mg/L (≈ 35.1 µM) | 16 mg/L (≈ 35.1 µM) | 8 mg/L (≈ 17.6 µM) | 16 mg/L (≈ 35.1 µM) | 16 mg/L (≈ 35.1 µM) | 
N=C(N)NCCNC(=O)C(CNC(=N)N)(Cc1cc(Br)cc(Br)c1)Cc1cc(Br)cc(Br)c1 | 2 mg/L (≈ 2.81 µM) | 1 mg/L (≈ 1.41 µM) | > 64 mg/L | 8 mg/L (≈ 11.3 µM) | 32 mg/L (≈ 45 µM) | 2 mg/L (≈ 2.81 µM) | 16 mg/L (≈ 22.5 µM) | 16 mg/L (≈ 22.5 µM) | > 64 mg/L | 4 mg/L (≈ 5.63 µM) | 16 mg/L (≈ 22.5 µM) | 16 mg/L (≈ 22.5 µM) | 2 mg/L (≈ 2.81 µM) | 16 mg/L (≈ 22.5 µM) | 8 mg/L (≈ 11.3 µM) | 
NCCNC(=O)C(CN)(Cc1ccc(C(F)(F)F)cc1)Cc1ccc(C(F)(F)F)cc1 | > 32 mg/L | 8 mg/L (≈ 17.9 µM) |  | 32 mg/L (≈ 71.5 µM) | > 32 mg/L | > 32 mg/L | > 32 mg/L | 32 mg/L (≈ 71.5 µM) | 16 mg/L (≈ 35.8 µM) | > 32 mg/L | 32 mg/L (≈ 71.5 µM) | > 32 mg/L | > 32 mg/L | > 32 mg/L | > 32 mg/L | Soluble
NCCNCC(CN)(Cc1cc(Br)cc(Br)c1)Cc1cc(Br)cc(Br)c1 | 4 mg/L (≈ 6.52 µM) | 2 mg/L (≈ 3.26 µM) | 12 mg/L (≈ 19.6 µM) | 8 mg/L (≈ 13 µM) | 8 mg/L (≈ 13 µM) | 8 mg/L (≈ 13 µM) | 16 mg/L (≈ 26.1 µM) | 16 mg/L (≈ 26.1 µM) | 15 mg/L (≈ 24.5 µM) | 32 mg/L (≈ 52.2 µM) | 8 mg/L (≈ 13 µM) | 8 mg/L (≈ 13 µM) | 8 mg/L (≈ 13 µM) | 8 mg/L (≈ 13 µM) | 8 mg/L (≈ 13 µM) | 
N=C(N)NCCNC(=O)C(CNC(=N)N)(Cc1cc(C(F)(F)F)cc(C(F)(F)F)c1)Cc1cc(C(F)(F)F)cc(C(F)(F)F)c1 | 4 mg/L (≈ 5.99 µM) | 2 mg/L (≈ 3 µM) | > 64 mg/L | 32 mg/L (≈ 47.9 µM) | > 32 mg/L | 8 mg/L (≈ 12 µM) | > 32 mg/L | > 32 mg/L | > 64 mg/L | 16 mg/L (≈ 24 µM) | > 32 mg/L | > 32 mg/L | 8 mg/L (≈ 12 µM) | > 32 mg/L | 32 mg/L (≈ 47.9 µM) | 
NCCNCC(CN)(Cc1cc(C(F)(F)F)cc(C(F)(F)F)c1)Cc1cc(C(F)(F)F)cc(C(F)(F)F)c1 | 8 mg/L (≈ 14 µM) | 4 mg/L (≈ 7.02 µM) | 7 mg/L (≈ 12.3 µM) | 8 mg/L (≈ 14 µM) | 16 mg/L (≈ 28.1 µM) | 8 mg/L (≈ 14 µM) | 8 mg/L (≈ 14 µM) | 8 mg/L (≈ 14 µM) | 14 mg/L (≈ 24.6 µM) | 32 mg/L (≈ 56.2 µM) | 8 mg/L (≈ 14 µM) | 8 mg/L (≈ 14 µM) | 8 mg/L (≈ 14 µM) | 8 mg/L (≈ 14 µM) | 8 mg/L (≈ 14 µM) | 

— ChEMBL document CHEMBL4311965, “Antimicrobial activity of amphipathic α,α-disubstituted β-amino amide derivatives against ESBL - CARBA producing multi-resistant bacteria; effect of halogenation, lipophilicity and cationic character” (Eur J Med Chem, 2019)
